Screening data (PubChem)
Shown are actives, neighbours in structure and some others; about 2.4% of the full set was active somewhere.
HNF4A DNA FP = change in binding of human HNF4 alpha to DNA; HNF4a-FITC DNA binding, fluorescence polarization, 1 h; activity change, % at 10 µM; 0.3% of 360,000 active; AID 1224865; P41235; in the data active = activity change above about 30%, passing the limit was not always enough
Target sequence (P41235 whole entry, looked up): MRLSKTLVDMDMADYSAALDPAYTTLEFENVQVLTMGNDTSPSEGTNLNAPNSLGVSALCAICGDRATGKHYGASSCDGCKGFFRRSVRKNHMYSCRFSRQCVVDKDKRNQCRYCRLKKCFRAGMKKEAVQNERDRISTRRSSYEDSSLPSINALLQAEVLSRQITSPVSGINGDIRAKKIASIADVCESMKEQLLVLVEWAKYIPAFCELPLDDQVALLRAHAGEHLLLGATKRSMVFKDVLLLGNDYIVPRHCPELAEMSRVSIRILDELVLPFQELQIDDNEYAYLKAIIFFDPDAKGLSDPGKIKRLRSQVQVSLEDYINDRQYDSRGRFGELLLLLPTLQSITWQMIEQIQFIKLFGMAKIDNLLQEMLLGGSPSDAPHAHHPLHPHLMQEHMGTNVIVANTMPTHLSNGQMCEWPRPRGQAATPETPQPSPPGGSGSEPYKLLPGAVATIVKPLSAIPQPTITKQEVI
Rpn11 block = inhibitors of human proteasome Rpn11; human 26S proteasome, Ub4-pepOG fluorescence polarization; 20S core pre-blocked with epoxomicin; inhibition, % at 20 µM; 0.59% of 360,000 active;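 active = inhibition at 20 µM, scaled to each plate's controls, above about 33%, limit read from the data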
Tb MetRS inh = blocks T. brucei methionyl-tRNA synthetase activity; AID 624268; 0.4% of 360,000 active; inhibition, % at 11.9 µM; purified T. brucei MetRS, ATP depletion, Kinase-Glo luminescence;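 active = inhibition above a per-plate cutoff of the control wells' mean inhibition plus 3 SD, cut at about 5.5% in these data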;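 note: 0% = DMSO wells median and 100% = median of wells with control inhibitor compound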
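Measured by: Kinase-Glo luciferase luminescence reporting remaining unconsumed ATP. Material: purified T. brucei MetRS enzyme. Doses: 11.9 µM compound single dose, 0.9% DMSO. Medium: HEPES buffer containing pyrophosphatase, BSA, spermine, DTT. Times: 15 min preincubation, 2 h reaction, all 25 °C. Reagent: methionine, ATP and bulk E. coli tRNA.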
PREPL inhibitor = inhibits the human prolyl oligopeptidase-like enzyme. Q4J6C6. recombinant PREPL, fluorescence polarization activity-based probe. inhibition, % at 5.96 µM. 0.68% of 320,000 active; in the data active = inhibition above about 43%;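 note: 0% = enzyme with DMSO and 100% = wells lacking enzyme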
CSN inh = inhibitors of human CSN-mediated cullin deneddylation; Q92905; Purified CSN, SCF-Nedd8-OG deneddylation, fluorescence polarization; inhibition, % at 12.5 µM; 0.38% of 360,000 active; AID 651999;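 active = pattern-corrected inhibition above about 35%, with an unprinted fluorescence ratio check between 0.5 and 1.5, limit read from the data, passing the limit was not always enough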;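 note: 0% = enzyme with substrate and 100% = substrate without enzyme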
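Assay system: purified human Csn5 enzyme expressed in HEK293T cells; measure: % inhibition; also added: SCFSkp2-Nedd8OG substrate at 10 nM final; technique: fluorescence polarization; times: reaction 90 min, room temperature; medium: Tris buffer pH 7.5, NaCl, DTT, Tween-20, trehalose, ovalbumin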
Neddyl block = inhibitors of human cullin neddylation | TR-FRET cullin neddylation, biochemical | inhibition, % at 25 µM | 0.58% of 360,000 active | AID 651699; in the data active = inhibition above about 36%
TbMetRS confirm = Trypanosoma brucei MetRS inhibition confirmed | shares compounds with Tb MetRS inh | T. brucei MetRS enzyme, luminescence (ATP depletion) | inhibition, % at 11.9 µM | 93% of 1,400 active; in the data active = inhibition above about 7%
Jurkat tox = kills Jurkat cells in T. brucei MetRS counterscreen; inhibition, % at 8.3 µM; Jurkat cells viability, ATP luminescence; 12% of 1,400 active; shares compounds with Tb MetRS inh; in the data active = inhibition above about 15%;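 note: 0% = vehicle and 100% = reference inhibitor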
Tb MetRS inh FP = inhibits T. brucei methionyl tRNA synthetase in orthogonal FP test; inhibition, % at 11.9 µM; shares compounds with Tb MetRS inh; purified T. brucei MetRS, fluorescence polarization; 44% of 1,400 active; in the data active = inhibition above about 17%;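 note: 0% = vehicle wells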
The depositor's hits bear a star.

CCOC(=O)Cc1csc(NC(=O)c2ccc(C)cc2)n1 was read as HNF4A DNA FP -5.2, Rpn11 block -6.5, Tb MetRS inh 0.0, PREPL inhibitor -0.6, CSN inh 3.4 and Neddyl block 10.1.
Screening CN(C)c1cccc(C(=O)n2cc(C(=O)c3cc(F)ccc3O)cn2)c1 returned HNF4A DNA FP -0.2, Rpn11 block 2.4, Tb MetRS inh -1.2, PREPL inhibitor -3.5 and CSN inh 3.6.
For CCC(c1nnnn1-c1ccc2c(c1)OCCO2)N1CCN(c2cccc(C)c2C)CC1 (stereo unspecified) the results were HNF4A DNA FP -0.8, Tb MetRS inh -0.6, CSN inh -1.2 and Neddyl block 6.9.
N#Cc1ccccc1CSc1ccc(-c2nc3ccccc3[nH]2)cn1 was read as HNF4A DNA FP 3.2, Rpn11 block 0.7, Tb MetRS inh 11.3*, PREPL inhibitor -7.8, CSN inh -2.1, Neddyl block -2.5, TbMetRS confirm 24.3*, Jurkat tox 12.1 and Tb MetRS inh FP 20.8*.
For COc1cc(CNCc2ccccn2)ccc1OCc1ccc(Cl)cc1Cl the results were HNF4A DNA FP -1.0, Rpn11 block -11.8, Tb MetRS inh 9.9*, PREPL inhibitor 39.0, CSN inh -0.3, Neddyl block -5.1, TbMetRS confirm 17.4*, Jurkat tox 14.6 and Tb MetRS inh FP 12.4.
For O=C1[C@@H]2Cc3c([nH]c4ccccc34)C(c3cccc(Br)c3)N2C(=O)CN1C1CCN(Cc2ccccc2)CC1 (stereo partly specified) the results were HNF4A DNA FP 2.7, Rpn11 block -1.8, Tb MetRS inh 41.4*, PREPL inhibitor -6.6, CSN inh 4.4, Neddyl block -1.1, TbMetRS confirm 54.1*, Jurkat tox 5.1 and Tb MetRS inh FP 27.8*.
CCN(c1cccc(C)c1)S(=O)(=O)c1ccc2c3c(cccc13)C(=O)N2 was read as HNF4A DNA FP 0.6, Rpn11 block -8.7, Tb MetRS inh -1.3, PREPL inhibitor -6.7, CSN inh 1.6 and Neddyl block 24.4.
`CC(C)(C)NC(=O)NC(=O)CN1c2cccc3cccc(c23)S1(=O)=O` gave HNF4A DNA FP 0.1, Rpn11 block 0.8, Tb MetRS inh 1.6, PREPL inhibitor -2.1, CSN inh 3.1 and Neddyl block 34.8.
Screening CC1=C(C(=O)N2CCCCCC2)CC(CC(=O)NC2CCCC2)C(=O)N1Cc1ccc(F)cc1 (stereo unspecified) returned HNF4A DNA FP 4.0, Tb MetRS inh 0.1, CSN inh 0.0 and Neddyl block 1.1.
C=CCn1c(C)c(/C=C/c2cc[n+](C)cc2)c2ccccc21 was read as HNF4A DNA FP 181.1, Tb MetRS inh 0.3, PREPL inhibitor 40.3, CSN inh 139.9 and Neddyl block inactive.
`CC(=O)c1ccc(N2CCN(C(=O)CCCn3c(=O)[nH]c4ccc(Br)cc4c3=O)CC2)cc1` gave HNF4A DNA FP -0.2, Rpn11 block -6.8, Tb MetRS inh 84.4*, PREPL inhibitor -75.8, CSN inh -1.9, Neddyl block -0.2, TbMetRS confirm 104.0*, Jurkat tox 3.7 and Tb MetRS inh FP 87.1*.
`CCOC(=O)N1CCN(C(=O)c2ccc3oc(CCc4ccccc4)nc3c2)CC1` gave HNF4A DNA FP -0.7, Rpn11 block 6.0, Tb MetRS inh -0.3, CSN inh 2.0 and Neddyl block 5.5.
O=S(=O)(c1ccc2c(c1)OCCO2)N1CCC(c2nc3ccc(Cl)cc3[nH]2)CC1 was read as HNF4A DNA FP 5.0, Rpn11 block -9.8, Tb MetRS inh 11.6*, PREPL inhibitor -15.2, CSN inh 1.7, Neddyl block 4.1, TbMetRS confirm 17.2*, Jurkat tox 24.1* and Tb MetRS inh FP 11.9.
For O=C(NCc1cc(Cl)cc(Cl)c1)c1ccc2nc([C@H]3C[C@H](O)[C@@H](CO)O3)[nH]c2c1 the results were HNF4A DNA FP 2.1, Rpn11 block -5.6, Tb MetRS inh 22.0*, CSN inh -3.5, Neddyl block -0.3, TbMetRS confirm 48.5*, Jurkat tox -2.1 and Tb MetRS inh FP 33.2*.
O=C(CSc1nnc(CCc2nc3ccccc3[nH]2)n1-c1ccccc1)NCc1ccccc1 was read as HNF4A DNA FP -1.8, Rpn11 block -5.0, Tb MetRS inh 6.2*, PREPL inhibitor 4.8, CSN inh -1.4, Neddyl block 0.5, TbMetRS confirm 9.2*, Jurkat tox 4.6 and Tb MetRS inh FP -1.9.
`COc1cc(CN(C)Cc2cc(=O)oc3cc(C)c(Cl)cc23)ccc1OC(F)F` gave HNF4A DNA FP -3.2, Rpn11 block 7.5, Tb MetRS inh 0.2, PREPL inhibitor -25.1, CSN inh 2.2 and Neddyl block -1.7.
`OC(c1cccc(Cl)c1)c1ncc(-c2ccc3ccccc3c2)[nH]1` (stereo unspecified) gave HNF4A DNA FP 1.6, Rpn11 block -0.9, Tb MetRS inh 42.3*, CSN inh 1.8, Neddyl block 24.3, TbMetRS confirm 73.9*, Jurkat tox 7.6 and Tb MetRS inh FP 46.9*.
Screening COc1ccc(C(=O)NCC(=O)NCc2ccncc2)cc1 returned HNF4A DNA FP -1.5, Rpn11 block -3.1, Tb MetRS inh -0.2, PREPL inhibitor 19.4, CSN inh 1.2 and Neddyl block -0.1.
Screening O=C(c1ccncc1)c1ccc(N2CCN(C3CC(=O)N(Cc4cccs4)C3=O)CC2)cc1 (stereo unspecified) returned HNF4A DNA FP 3.2, Rpn11 block 6.4, Tb MetRS inh 6.6*, PREPL inhibitor -7.8, CSN inh 1.0, Neddyl block -23.0, TbMetRS confirm 14.2*, Jurkat tox 11.2 and Tb MetRS inh FP 6.0.
For FC(F)Oc1ccc(NC(=S)NCc2nc3ccccc3[nH]2)cc1 the results were HNF4A DNA FP 4.1, Rpn11 block -3.9, Tb MetRS inh 55.4*, PREPL inhibitor -5.7, CSN inh -3.0, Neddyl block -0.8, TbMetRS confirm 64.6*, Jurkat tox 9.0 and Tb MetRS inh FP 39.6*.
CC1(C)CC(N2CCN(CCO)CC2)=CC(=S)N1 was read as HNF4A DNA FP -1.1, Rpn11 block 4.1, Tb MetRS inh 6.2*, PREPL inhibitor 8.6, CSN inh 0.1, Neddyl block 5.9, TbMetRS confirm 3.4, Jurkat tox -0.1 and Tb MetRS inh FP -3.5.
